Experimental findings from ChEMBL document CHEMBL1641407, “Imidazo[4,5-d]thiazolo[5,4-b]pyridine based inhibitors of IKK2: synthesis, SAR, PK/PD and activity in a preclinical model of rheumatoid arthritis” (Bioorg Med Chem Lett, 2011) are described below.

One series deals with Canis familiaris. The series is described as follows: Total AUC in dog at 2 mg/kg, iv. As to conditions: in vivo. Set-up: time AUCmax, dose 2 mg/kg, route intravenous. It is filed as ADME, organism-based, Canis lupus familiaris. The method in brief:
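Dogs received the compound intravenously only, in PEG400:water 80:20. Total plasma exposure (AUC_tot) is reported in nM h.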

The test system of the next series is Rattus norvegicus. As to the kind of experiment: Total AUC in rat at 2 mg/kg, iv and 10 mg/kg, po. It is filed as ADME, organism-based. As to conditions: in vivo.
Series [1] in a line: Volume of distribution at steady state in rat at 2 mg/kg, iv and 10 mg/kg, po. It is filed as ADME, organism-based. As to conditions: in vivo, read-out: Vdss.
Series [2] can be described thus: Volume of distribution at steady state in mouse at 2 mg/kg, iv and 10 mg/kg, po. The format is ADME, organism-based. As to conditions: in vivo, read-out: Vdss.
Series [3] can be described thus: Clearance in dog at 2 mg/kg, iv. As to conditions: in vivo. It is filed as ADME, organism-based, Canis lupus familiaris. Set-up: dose 2 mg/kg, route intravenous. An outline of the steps:
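Dog pharmacokinetics, iv dosing only, in vehicle PEG400:water 80:20.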

Series [4] is described as follows: Clearance in rat at 2 mg/kg, iv and 10 mg/kg, po. The format is ADME, organism-based. As to conditions: in vivo.
A short description of series [5]: Mean residence time in rat at 2 mg/kg, iv and 10 mg/kg, po. As to conditions: in vivo. It is filed as ADME, organism-based.
Series [6] in a line: Tmax in rat at 2 mg/kg, iv and 10 mg/kg, po. As to conditions: in vivo. It is filed as ADME, organism-based.
Series [7] has as its target T1, Inhibitor of nuclear factor kappa-B kinase subunit beta (Homo sapiens, UniProt O14920).
T1 sequence (O14920 whole entry): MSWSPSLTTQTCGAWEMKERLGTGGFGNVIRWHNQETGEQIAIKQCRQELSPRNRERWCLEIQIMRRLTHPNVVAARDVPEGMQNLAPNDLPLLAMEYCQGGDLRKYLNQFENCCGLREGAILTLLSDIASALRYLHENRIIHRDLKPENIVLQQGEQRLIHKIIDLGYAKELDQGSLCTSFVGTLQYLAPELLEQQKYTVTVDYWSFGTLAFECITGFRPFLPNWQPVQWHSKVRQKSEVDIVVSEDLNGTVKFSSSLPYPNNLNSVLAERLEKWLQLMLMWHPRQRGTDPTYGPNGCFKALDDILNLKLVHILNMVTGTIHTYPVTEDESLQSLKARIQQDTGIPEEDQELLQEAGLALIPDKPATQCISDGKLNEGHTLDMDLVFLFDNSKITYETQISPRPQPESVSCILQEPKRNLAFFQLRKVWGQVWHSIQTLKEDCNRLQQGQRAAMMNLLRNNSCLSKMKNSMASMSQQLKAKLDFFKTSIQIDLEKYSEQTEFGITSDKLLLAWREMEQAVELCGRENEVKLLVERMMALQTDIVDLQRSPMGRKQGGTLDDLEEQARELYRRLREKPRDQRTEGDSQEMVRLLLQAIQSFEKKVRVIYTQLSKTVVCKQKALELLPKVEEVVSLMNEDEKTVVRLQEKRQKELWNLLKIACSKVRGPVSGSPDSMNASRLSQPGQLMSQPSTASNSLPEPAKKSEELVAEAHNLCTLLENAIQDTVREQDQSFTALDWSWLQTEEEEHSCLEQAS
As to the kind of experiment: Inhibition of IKK2. The method in brief: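 IKK-2 added at room temperature to 50 µg/mL GST-IκBα with ATP in 25 mM Tris·HCl, pH 7.5, containing MgCl₂, phosphate salts, NaCl, KCl, 1 mM DTT, 5% glycerol and BSA. Stopped after 60 min with 33 mM EDTA. Phospho-IκBα read by fluorescence-polarization competition between an anti-phospho-IκBα antibody and a fluorescein-labelled phosphopeptide.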

Another series relates to Mus musculus. As to the kind of experiment: Antiarthritic activity in mouse assessed as decrease in collagen-induced arthritis at 60 mg/kg, po BID administered at time of second collagen challenge on day 25 measured on day 42. The format is functional. An outline of the steps:
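Collagen-induced arthritis in mice, n = 14–15 per group. Collagen priming injection on day 1, second collagen injection on day 25. Dosing 60 mg/kg by oral gavage twice daily, or vehicle, starting at the second injection. Read-out is the average gross clinical score per treatment group.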

The target of series [8] is T2, Cyclin-G-associated kinase (Homo sapiens) (UniProt O14976).
T2 sequence (whole entry): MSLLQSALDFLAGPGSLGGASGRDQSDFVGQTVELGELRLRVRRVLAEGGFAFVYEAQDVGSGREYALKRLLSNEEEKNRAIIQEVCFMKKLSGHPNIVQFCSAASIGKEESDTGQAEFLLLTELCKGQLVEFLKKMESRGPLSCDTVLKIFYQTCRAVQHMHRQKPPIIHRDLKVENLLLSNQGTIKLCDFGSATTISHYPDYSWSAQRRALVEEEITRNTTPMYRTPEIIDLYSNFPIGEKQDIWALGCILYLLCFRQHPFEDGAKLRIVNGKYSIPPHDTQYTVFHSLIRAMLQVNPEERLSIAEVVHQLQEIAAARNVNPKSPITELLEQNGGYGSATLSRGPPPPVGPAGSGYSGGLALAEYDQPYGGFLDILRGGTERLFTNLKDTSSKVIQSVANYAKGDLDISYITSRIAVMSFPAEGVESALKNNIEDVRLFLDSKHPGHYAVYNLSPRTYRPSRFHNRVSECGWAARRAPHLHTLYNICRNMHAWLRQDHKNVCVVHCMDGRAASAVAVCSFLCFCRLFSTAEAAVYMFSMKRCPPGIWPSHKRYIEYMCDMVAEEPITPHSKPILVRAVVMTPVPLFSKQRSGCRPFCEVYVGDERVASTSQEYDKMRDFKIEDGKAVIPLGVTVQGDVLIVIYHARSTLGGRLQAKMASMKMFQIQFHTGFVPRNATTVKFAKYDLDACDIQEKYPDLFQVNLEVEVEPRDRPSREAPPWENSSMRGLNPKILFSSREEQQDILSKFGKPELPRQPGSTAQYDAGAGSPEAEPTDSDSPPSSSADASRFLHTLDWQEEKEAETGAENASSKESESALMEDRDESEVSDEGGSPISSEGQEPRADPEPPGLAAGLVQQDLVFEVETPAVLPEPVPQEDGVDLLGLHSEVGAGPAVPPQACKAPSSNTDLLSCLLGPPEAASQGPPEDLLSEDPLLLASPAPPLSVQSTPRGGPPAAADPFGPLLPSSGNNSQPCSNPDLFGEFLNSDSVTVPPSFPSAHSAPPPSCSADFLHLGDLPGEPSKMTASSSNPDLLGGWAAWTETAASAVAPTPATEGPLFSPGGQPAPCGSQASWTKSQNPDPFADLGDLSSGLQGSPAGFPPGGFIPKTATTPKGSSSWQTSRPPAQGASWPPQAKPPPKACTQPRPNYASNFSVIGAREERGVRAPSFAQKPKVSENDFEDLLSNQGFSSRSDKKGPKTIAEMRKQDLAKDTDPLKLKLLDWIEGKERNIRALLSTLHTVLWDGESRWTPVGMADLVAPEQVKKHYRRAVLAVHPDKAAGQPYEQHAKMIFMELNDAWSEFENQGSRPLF
The series is described as follows: Residual activity at GAK at 10 uM relative to control.

pIC50: −log10 of the molar value. Where only a bound is given, the exact number is not on record here.

Consider `CCNc1nc2sc(-c3cccc([C@H](C)NC(C)=O)c3)nc2c2c1ncn2C`, for which the AUC with Canis familiaris was 1980 nM; with Rattus norvegicus, 4.63 µM. In addition, the Vd in series [1] amounted to 2.3 L/kg; in [2] it was 1.5 L/kg. In addition, the figures for the clearance in [3] and in series [4] were 43 mL/min/kg and 63 mL/min/kg, respectively. In series [5], the MRT worked out at 2.1 h. Also, in series [6], the Tmax was 2 h. In series [7], the pIC50 was 7.72. Further, the inhibition in vivo at 60 mg/kg in the series with Mus musculus came out at 80%. In series [8], the residual activity was less than 10%.
